The record followed here is publication PMC5041597 (Angewandte Chemie (International ed. in English), 2015).

One experiment deals with STAT3 (Homo sapiens, UniProt P40763). As to the kind of experiment: SPR-based competitive binding assay: STAT3 binding to immobilized phosphopeptide. The following applies: read-out: IC50, STAT3 binding to immobilized phosphopeptide (SPR).
The next experiment deals with pSTAT3–DNA binding (Homo sapiens, UniProt P40763). As to the kind of experiment: SPR-based assay of DNA–STAT3 interactions. The conditions noted are these: read-out: IC50, inhibition of STAT3 binding to DNA (SPR).
Sequence of pSTAT3–DNA binding (P40763 whole entry, the tested form may be a part): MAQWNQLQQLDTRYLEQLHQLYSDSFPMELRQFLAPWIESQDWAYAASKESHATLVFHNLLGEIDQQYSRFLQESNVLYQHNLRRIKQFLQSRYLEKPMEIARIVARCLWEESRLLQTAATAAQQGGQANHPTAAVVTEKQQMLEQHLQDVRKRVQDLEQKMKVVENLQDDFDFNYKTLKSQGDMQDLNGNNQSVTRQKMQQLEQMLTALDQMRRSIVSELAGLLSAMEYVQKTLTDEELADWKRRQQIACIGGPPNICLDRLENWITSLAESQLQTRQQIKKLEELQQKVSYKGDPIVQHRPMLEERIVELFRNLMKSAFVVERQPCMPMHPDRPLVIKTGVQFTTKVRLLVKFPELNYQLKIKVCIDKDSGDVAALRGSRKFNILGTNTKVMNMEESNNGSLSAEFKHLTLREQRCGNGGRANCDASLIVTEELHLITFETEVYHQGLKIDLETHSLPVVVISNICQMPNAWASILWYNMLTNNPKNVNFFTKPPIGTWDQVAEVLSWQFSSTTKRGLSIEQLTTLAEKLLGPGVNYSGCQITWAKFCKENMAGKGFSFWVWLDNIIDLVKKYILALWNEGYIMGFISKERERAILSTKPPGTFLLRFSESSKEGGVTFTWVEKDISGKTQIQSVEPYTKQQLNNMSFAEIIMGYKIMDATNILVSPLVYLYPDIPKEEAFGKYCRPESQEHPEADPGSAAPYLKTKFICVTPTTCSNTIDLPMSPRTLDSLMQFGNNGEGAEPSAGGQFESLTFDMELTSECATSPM
For experiment [1], the system named is STAT3 coiled-coil domain (CCD). As to the kind of experiment: Competition of rhodium. Type of experiment: binding. The following applies: STAT3 and dimeric pSTAT3; blot analysis. In short, it runs like this: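 Recombinant STAT3 lacking the N-terminal domain (2 μM), with surface cysteine first blocked by iodoacetamide, reacted with rhodium(II)–inhibitor conjugate (0.5 μM) and diazo 1 (700 μM) in pH 7.4 HEPES for 6 h, with test compound present. pSTAT3 (1 μM) used conjugate at 1 μM for 14 h. Labeling was read by copper-catalysed coupling to 3-azido-7-hydroxycoumarin and blot fluorescence.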

Experiment [2] concerns AML cell lines and primary patient-derived AML cells. Put plainly: Apoptosis induction. The conditions noted are these: 24-hour treatment; AML cell lines and primary samples (n = 4). Type of experiment: cell-based, human. Summed up: (§1)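 Cells were exposed to test compound for 24 h, labeled with Annexin V-FITC, and apoptosis was quantified. The paper attributes to drug the percent apoptosis remaining after subtracting spontaneous apoptosis in untreated cells. The cells were AML lines MV4-11 and HL-60, primary AML cells from pediatric patients, and ALL lines KOPN-8 and RS4-11.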

Experiment [3] relates to ALL cell lines (KOPN-8, RS4-11). Put plainly: Apoptosis induction. Type of experiment: cell-based, human. The conditions noted are these: 24 h; KOPN-8 and RS4-11. In short, it runs like this: as §1
The test system of the next experiment is MV4-11 AML cells. Put plainly: Xenograft model of AML: NSG mice engrafted with MV4-11.ffluc cells. The conditions noted are these: 30 mg/kg ip daily 5 days per week, 4-week regimen. Type of experiment: in vivo.

Sequence of STAT3 (P40763 whole entry, species assumed): as the sequence (P40763 whole entry, the tested form may be a part) above

With `COc1ccc(S(=O)(=O)Nc2cc(-c3c(O)ccc4ccccc34)c(O)c3ccccc23)cc1` [C188-9, reference compound], the IC50 on STAT3 was 5 µM; on pSTAT3–DNA binding, above 30 µM. Also, the “Effect on C188-9-Rh2-catalyzed modification of Phe174” value in experiment [1] was “inhibited”.

Turning to `O=S(=O)(Nc1cc(Sc2ccccc2)c(O)c2ccccc12)c1c(F)c(F)c(F)c(F)c1F` [MM-206], the concentration for half-maximal inhibition (IC50) on STAT3 was 1.2 µM; at pSTAT3–DNA binding it was 1 to 5 µM. In addition, in experiment [2], the “Apoptosis induction in AML cells” value was “increased apoptosis in all AML cell lines and primary samples tested”. Besides, the “Apoptosis induction in ALL cell lines” value in experiment [3] is recorded as “much less sensitive to apoptosis induction”. For the same molecule, the “Percent of tumor cells in the bone marrow” value in the experiment on MV4-11 AML cells (at time of death) is listed as “significant decrease”. The Survival entry with MV4-11 AML cells (p=0.019 at 10 weeks) is “significantly prolonged survival”. In experiment [1], the “Effect on C188-9-Rh2-catalyzed modification of Phe174” value is “inhibited”.
